Assay results published in ChEMBL document CHEMBL3627671, “Novel derivatives of nitro-substituted salicylic acids: Synthesis, antimicrobial activity and cytotoxicity” (Bioorg Med Chem, 2015).
pIC50: −log10 of the molar value. Converted amounts (≈) assume the structure as drawn.

What was measured:
[1] = system: Mycobacterium tuberculosis; assay: Antimycobacterial activity against Mycobacterium tuberculosis H37Rv 331/88 after 14 days; format: functional; conditions: H37Rv 331/88, 336 h
[2] = system: Mycobacterium tuberculosis; assay: Antimycobacterial activity against Mycobacterium tuberculosis H37Rv 331/88 after 21 days; format: functional; conditions: H37Rv 331/88, 504 h
Mycobacterium avium [3] = assay: Antimycobacterial activity against Mycobacterium avium 330/80 after 14 days; format: functional; conditions: 330/80, 336 h
Mycobacterium avium [4] = assay: Antimycobacterial activity against Mycobacterium avium 330/80 after 21 days; format: functional; conditions: 330/80, 504 h
Mycobacterium kansasii [5] = assay: Antimycobacterial activity against Mycobacterium kansasii 235/80 after 7 days; format: functional; conditions: 235/80, 168 h
Procedure, shortened: (§1)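 Šula's semisynthetic medium micromethod at 37 °C, read after 7, 14 and 21 days. The 1.0 McFarland suspension was diluted 10^-4. MIC determined. 6509/96 is a clinical isolate.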

Mycobacterium kansasii [6] = assay: Antimycobacterial activity against Mycobacterium kansasii 235/80 after 14 days; format: functional; conditions: 235/80, 336 h; procedure, shortened: as §1
Mycobacterium kansasii [7] = assay: Antimycobacterial activity against Mycobacterium kansasii 235/80 after 21 days; format: functional; conditions: 235/80, 504 h; procedure, shortened: as §1
Mycobacterium kansasii [8] = assay: Antimycobacterial activity against Mycobacterium kansasii 6509/96 after 7 days; format: functional; conditions: 6509/96, 168 h; procedure, shortened: as §1
Mycobacterium kansasii [9] = assay: Antimycobacterial activity against Mycobacterium kansasii 6509/96 after 14 days; format: functional; conditions: 6509/96, 336 h; procedure, shortened: as §1
Mycobacterium kansasii [10] = assay: Antimycobacterial activity against Mycobacterium kansasii 6509/96 after 21 days; format: functional; conditions: 6509/96, 504 h; procedure, shortened: as §1
Staphylococcus aureus [11] = assay: Antibacterial activity against Staphylococcus aureus CCM 4516/08 after 24 hrs by microdilution broth method; format: functional; conditions: CCM 4516/08, 24 h
Staphylococcus aureus [12] = assay: Antibacterial activity against Staphylococcus aureus CCM 4516/08 after 48 hrs by microdilution broth method; format: functional; conditions: CCM 4516/08, 48 h
Staphylococcus aureus [13] = assay: Antibacterial activity against methicillin-resistant Staphylococcus aureus H 5996/08 after 24 hrs by microdilution broth method; format: functional; conditions: H 5996/08, 24 h
Staphylococcus aureus [14] = assay: Antibacterial activity against methicillin-resistant Staphylococcus aureus H 5996/08 after 48 hrs by microdilution broth method; format: functional; conditions: H 5996/08, 48 h
[15] = system: Staphylococcus epidermidis; assay: Antibacterial activity against Staphylococcus epidermidis H 6966/08 after 24 hrs by microdilution broth method; format: functional; conditions: H 6966/08, 24 h
Procedure, shortened: (§2)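 Mueller-Hinton broth microdilution (modified M07-A07), pH 7.4 (±0.2). Compounds dissolved in DMSO, tested at final 500 to 0.49 µmol/L. Inoculum in sterile water matched to 0.5 McFarland. Incubated in the dark, humid atmosphere, 35 °C, read at 24 and 48 h visually and at 540 nm. MIC taken as ≥95% growth reduction (IC95) versus control.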

[16] = system: Staphylococcus epidermidis; assay: Antibacterial activity against Staphylococcus epidermidis H 6966/08 after 48 hrs by microdilution broth method; format: functional; conditions: H 6966/08, 48 h; procedure, shortened: as §2
Enterococcus sp. [17] = assay: Antibacterial activity against Enterococcus sp. J 14365/08 after 24 hrs by microdilution broth method; format: functional; conditions: J 14365/08, 24 h; procedure, shortened: as §2
Enterococcus sp. [18] = assay: Antibacterial activity against Enterococcus sp. J 14365/08 after 48 hrs by microdilution broth method; format: functional; conditions: J 14365/08, 48 h; procedure, shortened: as §2
Escherichia coli [19] = assay: Antibacterial activity against Escherichia coli CCM4517 after 24 hrs by microdilution broth method; format: functional; conditions: CCM4517, 24 h; procedure, shortened: as §2
Escherichia coli [20] = assay: Antibacterial activity against Escherichia coli CCM4517 after 48 hrs by microdilution broth method; format: functional; conditions: CCM4517, 48 h; procedure, shortened: as §2
Klebsiella pneumoniae [21] = assay: Antibacterial activity against Klebsiella pneumoniae D 11750/08 after 24 hrs by microdilution broth method; format: functional; conditions: D 11750/08, 24 h; procedure, shortened: as §2
Klebsiella pneumoniae [22] = assay: Antibacterial activity against Klebsiella pneumoniae D 11750/08 after 48 hrs by microdilution broth method; format: functional; conditions: D 11750/08, 48 h; procedure, shortened: as §2
Klebsiella pneumoniae [23] = assay: Antibacterial activity against ESBL-positive Klebsiella pneumoniae J 14368/08 after 24 hrs by microdilution broth method; format: functional; conditions: J 14368/08, 24 h; procedure, shortened: as §2
Klebsiella pneumoniae [24] = assay: Antibacterial activity against ESBL-positive Klebsiella pneumoniae J 14368/08 after 48 hrs by microdilution broth method; format: functional; conditions: J 14368/08, 48 h; procedure, shortened: as §2
Pseudomonas aeruginosa [25] = assay: Antibacterial activity against Pseudomonas aeruginosa CCM 1961 after 24 hrs by microdilution broth method; format: functional; conditions: CCM 1961, 24 h; procedure, shortened: as §2
Pseudomonas aeruginosa [26] = assay: Antibacterial activity against Pseudomonas aeruginosa CCM 1961 after 48 hrs by microdilution broth method; format: functional; conditions: CCM 1961, 48 h; procedure, shortened: as §2
Candida albicans [27] = assay: Antifungal activity against Candida albicans ATCC 44859 after 24 hrs by microdilution broth method; format: functional; conditions: ATCC 44859, 24 h
Procedure, shortened: (§3)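 CLSI M27-A3 broth microdilution in RPMI 1640 with glutamine, buffered to pH 7.0 with MOPS; DMSO diluent. Yeast inoculum 5 × 10^3 ± 0.2 CFU/mL. Moulds grown on Sabouraud agar 3–10 days before spore harvest, final inoculum 0.5-5 × 10^4 CFU/mL, checked in a Bürker chamber. Incubated dark, humid, 35 °C, read at 24 and 48 h visually and at 540 nm. MIC taken as ≥80% (yeasts) or ≥50% (filamentous) growth reduction versus control.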

Candida albicans [28] = assay: Antifungal activity against Candida albicans ATCC 44859 after 48 hrs by microdilution broth method; format: functional; conditions: ATCC 44859, 48 h; procedure, shortened: as §3
Candida tropicalis [29] = assay: Antifungal activity against Candida tropicalis 156 after 24 hrs by microdilution broth method; format: functional; conditions: Candida tropicalis, 156, 24 h; procedure, shortened: as §3
Candida tropicalis [30] = assay: Antifungal activity against Candida tropicalis 156 after 48 hrs by microdilution broth method; format: functional; conditions: Candida tropicalis, 156, 48 h; procedure, shortened: as §3
Pichia kudriavzevii [31] = assay: Antifungal activity against Candida krusei E28 after 24 hrs by microdilution broth method; format: functional; conditions: E28, 24 h; procedure, shortened: as §3
Pichia kudriavzevii [32] = assay: Antifungal activity against Candida krusei E28 after 48 hrs by microdilution broth method; format: functional; conditions: E28, 48 h; procedure, shortened: as §3
Nakaseomyces glabratus [33] = assay: Antifungal activity against Candida glabrata 20/I after 24 hrs by microdilution broth method; format: functional; procedure, shortened: as §3
Nakaseomyces glabratus [34] = assay: Antifungal activity against Candida glabrata 20/I after 48 hrs by microdilution broth method; format: functional; procedure, shortened: as §3
Trichosporon asahii [35] = assay: Antifungal activity against Trichosporon asahii 1188 after 24 hrs by microdilution broth method; format: functional; conditions: Trichosporon asahii, 1188, 24 h; procedure, shortened: as §3
Trichosporon asahii [36] = assay: Antifungal activity against Trichosporon asahii 1188 after 48 hrs by microdilution broth method; format: functional; conditions: Trichosporon asahii, 1188, 48 h; procedure, shortened: as §3
Aspergillus fumigatus [37] = assay: Antifungal activity against Aspergillus fumigatus 231 after 24 hrs by microdilution broth method; format: functional; conditions: Aspergillus fumigatus, 231, 24 h; procedure, shortened: as §3
Aspergillus fumigatus [38] = assay: Antifungal activity against Aspergillus fumigatus 231 after 48 hrs by microdilution broth method; format: functional; conditions: Aspergillus fumigatus, 231, 48 h; procedure, shortened: as §3
Lichtheimia corymbifera [39] = assay: Antifungal activity against Absidia corymbifera 272 after 24 hrs by microdilution broth method; format: functional; conditions: Lichtheimia corymbifera, 272, 24 h; procedure, shortened: as §3
Lichtheimia corymbifera [40] = assay: Antifungal activity against Absidia corymbifera 272 after 48 hrs by microdilution broth method; format: functional; conditions: Lichtheimia corymbifera, 272, 48 h; procedure, shortened: as §3
[41] = system: Trichophyton mentagrophytes; assay: Antifungal activity against Trichophyton mentagrophytes 445 after 24 hrs by microdilution broth method; format: functional; conditions: Trichophyton mentagrophytes, 445, 24 h
[42] = system: Trichophyton mentagrophytes; assay: Antifungal activity against Trichophyton mentagrophytes 445 after 48 hrs by microdilution broth method; format: functional; conditions: Trichophyton mentagrophytes, 445, 48 h
HepG2 = assay: Cytotoxicity against human HepG2 cells after 24 hrs […]; format: cell-based; conditions: HepG2, 24 h
[43] = Selectivity index, ratio of CI50 for human HepG2 cells to MIC100 for Mycobacterium tuberculosis H37Rv 331/88

O=C(Nc1cccc(C(F)(F)F)c1)c1ccc([N+](=O)[O-])cc1O
MIC [1]: 8 µM (≈ 2.61 µg/mL) | MIC [2]: 8 µM (≈ 2.61 µg/mL) | MIC (Mycobacterium avium [3]): 62.5 µM (≈ 20.4 µg/mL) | MIC (Mycobacterium avium [4]): 62.5 µM (≈ 20.4 µg/mL) | MIC (Mycobacterium kansasii [5]): 8 µM (≈ 2.61 µg/mL) | MIC (Mycobacterium kansasii [6]): 16 µM (≈ 5.22 µg/mL) | MIC (Mycobacterium kansasii [7]): 16 µM (≈ 5.22 µg/mL) | MIC (Mycobacterium kansasii [8]): 8 µM (≈ 2.61 µg/mL) | MIC (Mycobacterium kansasii [9]): 16 µM (≈ 5.22 µg/mL) | MIC (Mycobacterium kansasii [10]): 16 µM (≈ 5.22 µg/mL) | MIC (Staphylococcus aureus [11]): 3.9 µM (≈ 1.27 µg/mL) | MIC (Staphylococcus aureus [12]): 3.9 µM (≈ 1.27 µg/mL) | MIC (Staphylococcus aureus [13]): 1.95 µM (≈ 0.636 µg/mL) | MIC (Staphylococcus aureus [14]): 1.95 µM (≈ 0.636 µg/mL) | MIC [15]: 1.95 µM (≈ 0.636 µg/mL) | MIC [16]: 7.81 µM (≈ 2.55 µg/mL) | MIC (Enterococcus sp. [17]): 250 µM (≈ 81.6 µg/mL) | MIC (Enterococcus sp. [18]): 500 µM (≈ 163 µg/mL) | MIC (Escherichia coli [19]): 500 µM (≈ 163 µg/mL) | MIC (Escherichia coli [20]): 500 µM (≈ 163 µg/mL) | MIC (Klebsiella pneumoniae [21]): 500 µM (≈ 163 µg/mL) | MIC (Klebsiella pneumoniae [22]): 500 µM (≈ 163 µg/mL) | MIC (Klebsiella pneumoniae [23]): > 500 µM | MIC (Klebsiella pneumoniae [24]): > 500 µM | MIC (Pseudomonas aeruginosa [25]): > 500 µM | MIC (Pseudomonas aeruginosa [26]): > 500 µM | MIC (Candida albicans [27]): > 500 µM | MIC (Candida albicans [28]): > 500 µM | MIC (Candida tropicalis [29]): > 500 µM | MIC (Candida tropicalis [30]): > 500 µM | MIC (Pichia kudriavzevii [31]): 250 µM (≈ 81.6 µg/mL) | MIC (Pichia kudriavzevii [32]): > 500 µM | MIC (Nakaseomyces glabratus [33]): > 500 µM | MIC (Nakaseomyces glabratus [34]): > 500 µM | MIC (Trichosporon asahii [35]): 62.5 µM (≈ 20.4 µg/mL) | MIC (Trichosporon asahii [36]): 250 µM (≈ 81.6 µg/mL) | MIC (Aspergillus fumigatus [37]): 500 µM (≈ 163 µg/mL) | MIC (Aspergillus fumigatus [38]): > 500 µM | MIC (Lichtheimia corymbifera [39]): 500 µM (≈ 163 µg/mL) | MIC (Lichtheimia corymbifera [40]): > 500 µM | MIC [41]: > 500 µM | MIC [42]: > 500 µM | pIC50 (HepG2): 5.55 | Selectivity Index [43]: 0.35
